Data set [1] addresses T1, Muscarinic acetylcholine receptor M2 (Rattus norvegicus, UniProt P10980).
T1 sequence (P10980 whole entry): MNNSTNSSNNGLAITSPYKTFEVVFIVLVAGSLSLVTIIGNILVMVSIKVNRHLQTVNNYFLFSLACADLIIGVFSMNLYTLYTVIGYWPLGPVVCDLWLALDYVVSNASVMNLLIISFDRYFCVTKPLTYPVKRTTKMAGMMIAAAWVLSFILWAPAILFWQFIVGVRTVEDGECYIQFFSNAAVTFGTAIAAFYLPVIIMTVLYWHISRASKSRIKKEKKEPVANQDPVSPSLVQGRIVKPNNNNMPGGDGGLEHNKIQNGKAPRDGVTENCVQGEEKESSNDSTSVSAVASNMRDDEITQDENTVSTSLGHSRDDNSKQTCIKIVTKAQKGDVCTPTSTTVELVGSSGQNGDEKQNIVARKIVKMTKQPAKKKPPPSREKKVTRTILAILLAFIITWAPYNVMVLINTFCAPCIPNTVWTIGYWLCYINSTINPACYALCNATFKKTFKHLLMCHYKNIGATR
The experiment in a line: Activity at rat muscarinic acetylcholine receptor subtype 2 expressed in CHO cells co-transfected with chimeric Gqi5 by calcium mobilization assay. The data set is classed as functional, cell-based. In short, it runs like this:
(§1)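 Muscarinic subtype selectivity by fluorescence calcium mobilization in highly expressing CHO lines with similar receptor levels; Gi/o-coupled M2 and M4 cells co-transfected with chimeric Gqi5 to couple to Ca2+ mobilization. Read-outs are PAM EC50 and ACh max response. Mean ± SEM of at least three independent determinations.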
For orientation: A change in cytosolic calcium serves as a functional read-out for many receptors and channels.

For data set [2], the system named is Rattus norvegicus. The experiment in a line: Brain to plasma partition coefficient, Kp of the compound in Sprague-Dawley rat 1 mg/kg, iv administered as single dose after 15 mins by LC/MS/MS utilizing electrospray ionization method. The settings on record: 0.25 h. The data set is classed as ADME, organism-based. More on the design: dose 1 mg/kg, route intravenous. In a few lines: (§2)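 Male Sprague–Dawley rats (n = 3) dosed 1 mg/kg intravenously. Brain and plasma levels at 15 min after administration give Kp. Kp,uu is the unbound brain-plasma partition coefficient.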

Data set [3] in a line: Fraction unbound in rat brain at 5 uM incubated for 4 hrs at 37 degC by equilibrium dialysis based LC/MS/MS analysis. The format is ADME, tissue-based. In short, it runs like this:
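Fraction unbound measured in rat and human plasma and in rat brain homogenate.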

Data set [4] deals with Muscarinic acetylcholine receptor M3 (Rattus norvegicus, UniProt P08483). The experiment in a line: Activity at rat muscarinic acetylcholine receptor subtype 3 expressed in CHO cells by calcium mobilization assay. The data set is classed as functional, cell-based. In a few lines: as §1
Chain of Muscarinic acetylcholine receptor M3 (P08483 whole entry): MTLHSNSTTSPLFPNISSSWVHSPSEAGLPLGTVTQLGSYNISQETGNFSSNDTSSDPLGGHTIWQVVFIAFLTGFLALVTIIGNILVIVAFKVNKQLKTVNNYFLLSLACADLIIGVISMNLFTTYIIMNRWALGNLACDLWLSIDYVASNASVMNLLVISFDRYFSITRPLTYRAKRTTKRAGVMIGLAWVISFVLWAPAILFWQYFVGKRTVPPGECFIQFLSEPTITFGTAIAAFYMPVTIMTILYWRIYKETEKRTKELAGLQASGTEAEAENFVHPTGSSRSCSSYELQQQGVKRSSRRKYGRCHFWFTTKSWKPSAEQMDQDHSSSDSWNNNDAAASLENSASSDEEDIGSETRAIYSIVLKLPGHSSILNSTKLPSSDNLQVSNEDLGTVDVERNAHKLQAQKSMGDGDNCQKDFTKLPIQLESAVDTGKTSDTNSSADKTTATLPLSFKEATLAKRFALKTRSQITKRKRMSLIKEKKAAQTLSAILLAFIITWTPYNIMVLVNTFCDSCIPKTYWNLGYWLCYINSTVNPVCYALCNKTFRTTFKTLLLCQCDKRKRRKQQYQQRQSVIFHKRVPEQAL
The nature of data set [5]: Apparent permeability in human Caco2 cells. The format is ADME, cell-based. The conditions noted are these: caco-2.
The target in data set [6] is Sigma non-opioid intracellular receptor 1 (Homo sapiens) (UniProt Q99720). The experiment in a line: Displacement of radioligand from human sigma-1 receptor at 10 uM. In a few lines: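 Pan Labs lead profiling radioligand binding battery of 68 GPCRs, ion channels and transporters, with test compound present at 10 μM.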
Chain of Sigma non-opioid intracellular receptor 1 (Homo sapiens) (Q99720 whole entry): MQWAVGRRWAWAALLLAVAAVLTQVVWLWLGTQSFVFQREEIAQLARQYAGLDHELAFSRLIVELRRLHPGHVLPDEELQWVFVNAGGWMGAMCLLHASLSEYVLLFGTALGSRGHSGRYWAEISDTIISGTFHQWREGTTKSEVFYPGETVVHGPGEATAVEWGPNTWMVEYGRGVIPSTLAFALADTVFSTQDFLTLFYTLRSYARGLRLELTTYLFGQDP
Data set [7] has as its target T2, Muscarinic acetylcholine receptor M5 (Homo sapiens) (UniProt P08912).
T2 sequence (whole entry): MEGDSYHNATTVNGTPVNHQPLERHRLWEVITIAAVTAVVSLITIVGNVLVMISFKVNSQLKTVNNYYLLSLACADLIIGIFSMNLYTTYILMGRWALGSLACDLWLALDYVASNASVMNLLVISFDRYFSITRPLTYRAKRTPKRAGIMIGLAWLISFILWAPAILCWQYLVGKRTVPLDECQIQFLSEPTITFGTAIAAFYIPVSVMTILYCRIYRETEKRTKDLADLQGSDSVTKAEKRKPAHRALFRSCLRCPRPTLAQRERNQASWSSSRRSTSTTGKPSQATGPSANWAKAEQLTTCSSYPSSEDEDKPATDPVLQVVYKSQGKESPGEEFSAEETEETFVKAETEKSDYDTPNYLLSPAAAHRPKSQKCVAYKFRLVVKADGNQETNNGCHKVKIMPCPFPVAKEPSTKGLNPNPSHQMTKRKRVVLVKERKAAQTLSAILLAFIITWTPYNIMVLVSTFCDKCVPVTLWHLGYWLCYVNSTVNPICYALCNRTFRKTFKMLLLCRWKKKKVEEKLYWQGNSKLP
In words: Positive allosteric modulator activity at human muscarinic acetylcholine receptor subtype 5 expressed in CHO cells assessed as fold shift in acetylcholine-induced response at 10 uM by calcium mobilization assay. The data set is classed as functional, cell-based. In short, it runs like this: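 In hM5 CHO cells by calcium mobilization, PAM at a fixed 10 μM or vehicle is added before an ACh concentration-response curve. Fold shift is the ratio of ACh potency without PAM to potency with PAM.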

The target in data set [8] is T3, Muscarinic acetylcholine receptor M1 (Homo sapiens) (UniProt P11229).
T3 sequence (whole entry): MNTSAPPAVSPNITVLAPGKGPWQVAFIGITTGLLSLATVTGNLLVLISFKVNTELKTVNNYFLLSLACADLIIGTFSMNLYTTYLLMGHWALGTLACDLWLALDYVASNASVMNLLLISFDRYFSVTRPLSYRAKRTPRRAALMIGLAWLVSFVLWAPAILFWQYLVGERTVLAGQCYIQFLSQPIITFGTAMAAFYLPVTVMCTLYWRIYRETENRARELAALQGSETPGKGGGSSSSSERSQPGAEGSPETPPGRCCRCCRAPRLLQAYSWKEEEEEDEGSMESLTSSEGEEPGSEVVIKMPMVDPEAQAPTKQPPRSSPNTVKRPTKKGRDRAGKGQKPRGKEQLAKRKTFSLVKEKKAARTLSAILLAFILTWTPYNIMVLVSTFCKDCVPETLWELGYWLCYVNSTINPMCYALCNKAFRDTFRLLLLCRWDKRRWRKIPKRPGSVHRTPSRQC
The experiment in a line: Activity at human muscarinic acetylcholine receptor subtype 1 expressed in CHO cells by calcium mobilization assay relative to acetylcholine. The data set is classed as functional, cell-based. In a few lines: as §1

The target of data set [9] is T2, Muscarinic acetylcholine receptor M5 (Homo sapiens). The experiment in a line: Positive allosteric modulator activity at human muscarinic acetylcholine receptor subtype 5 expressed in CHO cells by calcium mobilization assay relative to acetylcholine. The data set is classed as functional, cell-based.
Data set [10] is filed under the species Homo sapiens. In words: Selectivity index, ratio of EC50 for human muscarinic acetylcholine receptor subtype 3 to EC50 for human muscarinic acetylcholine receptor subtype 5.
Data set [11] deals with T2, Muscarinic acetylcholine receptor M5 (Homo sapiens). The experiment in a line: Displacement of [3H]NMS from human muscarinic acetylcholine receptor subtype 5 expressed in CHO cell membranes assessed as radioligand binding level by scintillation counting method. In general terms: Displacement assays read how much labelled ligand stays bound in the presence of the test substance.

For data set [12] the target is unchanged. In words: Positive allosteric modulator activity at human muscarinic acetylcholine receptor subtype 5 expressed in CHO cell membranes assessed as fold shift in acetylcholine binding affinity by [3H]NMS binding based scintillation counting method.
Data set [13] can be described thus: Elimination half life in Sprague-Dawley rat 1 mg/kg, iv administered as single dose by LC/MS/MS utilizing electrospray ionization method. The format is ADME, organism-based. More on the design: dose 1 mg/kg, route intravenous. The conditions noted are these: in vivo, read-out: beta t1/2.
The test system of data set [14] is Rattus norvegicus. In words: Unbound brain-to-plasma concentration ratio in Sprague-Dawley rat 1 mg/kg, iv administered as single dose after 15 mins by LC/MS/MS utilizing electrospray ionization method. The data set is classed as ADME, organism-based. More on the design: dose 1 mg/kg, route intravenous. The settings on record: 0.25 h. In short, it runs like this:
as §2

For data set [15], the target named is T4, Muscarinic acetylcholine receptor M5 (Homo sapiens, UniProt P08912).
T4 sequence (P08912 whole entry): T2 sequence (whole entry)
In words: Positive allosteric modulator activity at human muscarinic acetylcholine receptor subtype 5 expressed in CHO cells by calcium mobilization assay. The data set is classed as functional, cell-based. The conditions noted are these: read-out: EC50.

Data set [16] in a line: Plasma clearance in Sprague-Dawley rat 1 mg/kg, iv administered as single dose by LC/MS/MS utilizing electrospray ionization method. The format is ADME, organism-based. More on the design: dose 1 mg/kg, route intravenous.

The EC50 is the midpoint of the concentration-response curve. One may read the Kp as the ratio of the level in a tissue or fluid to that in plasma or blood. One may read the inhibition as the change of the read-out against control, counted positive when it falls. Low values mean little suppression, high ones strong suppression. One may read the clearance as the volume of plasma or blood freed of the substance per unit of time. Low readings indicate a low capacity for elimination, high ones a high capacity for elimination. Turning to `CCN(Cc1ccccc1C(F)(F)F)C(=O)C1CCN(S(=O)(=O)c2ccc3[nH]ncc3c2)CC1`, the EC50 in [1] was > 30 µM; in data set [4], 3.1 µM; in data set [15], 190 nM. Moreover, the partition ratio (Kp) in data set [2] is 0.36. The compound further displayed a Fu in [3] of 0.011. Besides, the Papp in data set [5] is reported as 2.5 ×10⁻⁵ cm/s. For the same compound, the inhibition in data set [6] came out at 53%. The fold change (FC) in data set [7] came to 9; in data set [12], 15. In addition, the %max in data set [8] came out at 52%; in [9], 96%; in [11] it was 97.1%. Also, in data set [10], the Ratio EC50 was > 10. Also, the half-life in [13] was 22 min. Further, in data set [14], the “K(p,uu,brain)” value was found to be 0.28. Also, the clearance in data set [16] was determined as 66 mL/min/kg.

The record behind these values is ChEMBL document CHEMBL3352313 (J Med Chem, 2014).
